The values below come from ChEMBL document CHEMBL1146622, “Synthesis and biological evaluation of a novel phenyl substituted sydnone series as potential antitumor agents” (2003).

Structures are written as SMILES.

Type in all cases: functional, Homo sapiens
Assay [1] concerns MCF7S. Kind of assay: In vitro antitumor activity determined against MCF-7 cells expressed as percent of growth of the treated cells compared to untreated cells. Also on record: concentration or dose not given beside the values. In a few lines:
(§1)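 NCI 3-cell-line prescreen (MCF7 breast, NCI-H460 lung, SF-268 CNS). Cells inoculated and incubated in microtiter plates, then exposed to test agent at a single concentration for 48 h. Alamar blue end-point read-out. Value is percent growth of treated cells relative to untreated cells.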

The subject of the next assay is NCI-H460. Kind of assay: In vitro antitumor activity determined against NCI-H460 cells expressed as percent of growth of the treated cells compared to untreated cells. Also on record: concentration or dose not given beside the values. Summed up:
as §1

The subject of a further assay is SF-268. Kind of assay: In vitro antitumor activity determined against SF-268 cells expressed as percent of growth of the treated cells compared to untreated cells. Also on record: concentration or dose not given beside the values. In a few lines:
as §1

Assay [2] deals with MCF7S. The assay is described as follows: In vitro antitumor activity determined against MCF-7 cells (breast) expressed as percent of growth of the treated cells compared to untreated cells. In a few lines:
as §1

`O=[N+]([O-])c1cc(-[n+]2cc([O-])on2)ccc1F`: the Cell growth with MCF7S [1], with NCI-H460 and in the assay on SF-268 was 0% throughout.
For `O=[N+]([O-])c1cc(-[n+]2cc([O-])on2)ccc1N1CCc2ccccc21`, the Cell growth with MCF7S [1] stood at 82%; in the assay with NCI-H460 it was 87%; in the assay with SF-268, 96%.
Consider `O=[N+]([O-])c1cc(-[n+]2cc([O-])on2)ccc1N1Cc2ccccc2C1`, for which the Cell growth in the assay with MCF7S [1] was determined as 75%; in the assay on NCI-H460, 76%; in the assay with SF-268, 95%.
For the compound `O=[N+]([O-])c1cc(-[n+]2cc([O-])on2)ccc1N1CCC1`, the Cell growth in the assay with MCF7S [1] came out at 75%; with NCI-H460, 95%; in the assay on SF-268, 95%.
Regarding `CCN(CC)c1ccc(-[n+]2cc([O-])on2)cc1[N+](=O)[O-]`, the Cell growth was 85% in the assay with MCF7S [1], 92% in the assay with NCI-H460 and 95% in the assay on SF-268.
`O=[N+]([O-])c1cc(-[n+]2cc([O-])on2)ccc1Cl`: the Cell growth in the assay with NCI-H460 was 91%; with SF-268, 9%; in the assay with MCF7S [2] it was 44%.
